Screening data (PubChem)
VIM-2 inhibitor = blocks Pseudomonas aeruginosa VIM-2 metallo-beta-lactamase; purified VIM-2, nitrocefin hydrolysis, epi-absorbance fluorescence; inhibition, % at 5.6 µM; actives 0.89% (n = 290,000); AID 1527;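 active = inhibition above the mean of all tested compounds plus 3 SD, cutoff set per screening run, cut at about 7.5% in these data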;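 also: red hydrolysis product quenches plate fluorescence so inhibitors raise well fluorescence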
IMP-1 inhibitor = inhibitors of Pseudomonas aeruginosa IMP-1 metallo-beta-lactamase. purified IMP-1, nitrocefin hydrolysis, epi-absorbance fluorescence. inhibition, % at 5.6 µM. actives 0.45% (n = 290,000). AID 1556;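 active = inhibition above the mean plus 3 SD of all compounds in the same screening run, cut at about 4.5% in these data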
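Material – recombinant IMP-1 enzyme, purified · Amount – IMP-1 0.2 nM before substrate addition · Medium – HEPES buffer pH 7.1 with ZnSO4 and Brij 35 · Timing – 25 °C, 15 min preincubation, 25 min reaction · Measured by – plate fluorescence quenching by hydrolysis product, ex 480/em 530 nm · Read-out – percent enzyme inhibition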
PvdQ inh = blocks Pseudomonas aeruginosa PvdQ acylase activity. purified PvdQ acylase, fluorescence plate reader. inhibition, % at 10 µM. actives 0.063% (n = 340,000). AID 488965; in the data active = inhibition above about 30%, passing the limit was not always enough
PLCb3 inh = PLC-beta3 (human) inhibition, primary screen; Purified PLC-beta3, fluorogenic substrate, fluorescence; inhibition, % at 12.2 µM; actives 0.18% (n = 370,000); AID 720704; in the data active = inhibition above about 11%
PLC-gamma1 inh = PLC-gamma1 (human) inhibition, primary screen; actives 0.84% (n = 370,000); P19174; purified PLC-gamma1, fluorogenic substrate, fluorescence; inhibition, % at 12.2 µM; AID 720700; in the data active = inhibition above about 9.5%
Large screens that a line does not name were inactive. Sampled rows, rich in hits. Any-hit rate of the full collection: about 2%.

CCOC(=O)c1cnc2c(Cl)c(Cl)ccc2c1NCCN1CCOCC1	VIM-2 inhibitor 7.7
CCc1cc(=O)oc2c(C)c(OC(C)C(=O)NCCCN3CCOCC3)ccc12 (centres undefined)	none
O=c1/c(=C/c2ccco2)sc2nc(-c3ccccc3Br)nn12	IMP-1 inhibitor 5.2
O=C(Nc1ccc2c(c1)OCO2)c1cc2n(n1)C(C(F)(F)F)CC(c1ccccc1)N2 (centres undefined)	none
Cc1[nH]nc2c1C1(CCN(Cc3ccccc3)CC1)C(C#N)=C(N)O2	none
Cc1cccc(NC2=NCC(=O)N2Cc2ccccc2)c1	IMP-1 inhibitor 8.6
C[C@H](O)[C@@H]1CN2CCc3c([nH]c4cccc(-c5ccccc5)c34)[C@@H]2C[C@@H]1N(C)C(=O)Nc1ccccc1	none (no result: VIM-2 inhibitor, IMP-1 inhibitor, PvdQ inh)
CC(C)CCNC(=O)c1cccc(Cl)c1	PvdQ inh 39
CC(C)CNC(=O)COC(=O)c1c2c(nc3ccccc13)/C(=C/c1cccs1)CC2	IMP-1 inhibitor 6.7
CC(C)Oc1cccc(-c2csc(N3CCC(C(N)=O)CC3)n2)c1	none (no result: VIM-2 inhibitor, IMP-1 inhibitor, PvdQ inh)
Cc1cccc(N=C2NC(=O)/C(=C/C=C/c3ccco3)S2)c1C	IMP-1 inhibitor 4.8
CCCN(CCC)CCCNC(=O)c1cc2c(=O)[nH]c3ccccc3c2n1C	VIM-2 inhibitor 8.9
c1ccc2c(NCCc3c[nH]c4ccccc34)c3ccccc3nc2c1	VIM-2 inhibitor 8.1
O=C1CC(N2CCN(Cc3ccccc3)CC2)C(=O)N1c1ccc2c(c1)OCCO2 (centres undefined)	none
CCOC(=O)C(Sc1ncnc2c1sc1nc(N3CCOCC3)c3c(c12)CCCC3)c1ccccc1 (centres undefined)	IMP-1 inhibitor 6.2 (no result: PvdQ inh, PLCb3 inh, PLC-gamma1 inh)
O=C(NN1C(=O)C2C3c4ccccc4C(c4ccccc43)[C@@H]2C1=O)c1ccccc1 (some centres undefined)	none
CC(C)(C)c1ccc(-c2nnc(SCC(=O)Nc3cccc4ccccc34)n2Cc2ccco2)cc1	none (no result: VIM-2 inhibitor, IMP-1 inhibitor, PvdQ inh)
Cc1cccc2sc(NC(=O)C3CSC4(C)CCC(=O)N34)nc12 (centres undefined)	none
COC(=O)[C@]12CCCCC=C1N(Cc1ccc(OC)cc1)C(=O)[C@@H]2CC(=O)N1CCCC1	none (no result: VIM-2 inhibitor, IMP-1 inhibitor, PvdQ inh)
COc1ccc(S[C@]2(C(=O)N(C)C)CC(=O)N(C(=O)c3ccccc3)[C@@H]2c2ccc(OC)cc2)cc1	none (no result: VIM-2 inhibitor, IMP-1 inhibitor, PvdQ inh)
CCN(CC(=O)Nc1ccc(NC(C)=O)cc1)CC(=O)Nc1ccc(Cl)c(Cl)c1	IMP-1 inhibitor 5.9
Cc1ccc(C)c(NC(=S)NCCc2ccc(F)cc2)c1	IMP-1 inhibitor 20
Cc1c(Cl)cccc1-c1ccc(CNCc2ccccn2)o1	VIM-2 inhibitor 7.9
O=C(COC(=O)c1cc([N+](=O)[O-])ccc1N1CCOCC1)c1ccccc1Cl	none
O=C(COC(=O)c1ccccc1)Nc1cc(Cl)ccc1Oc1ccccc1	none
Cc1ccc(-c2cc(N)n(-c3ccc(C)cc3)n2)cc1	none
O=C([C@@H]1C[C@H]1c1ccccc1)N1CC[C@H]2[C@H](CCCN2Cc2cc(F)cc(F)c2)C1	none (no result: VIM-2 inhibitor, IMP-1 inhibitor, PvdQ inh)
O=C(NC1CCSC1)c1cccc(Cl)c1 (centres undefined)	PvdQ inh 81
C[C@@H]1CN([C@H](C)CO)C(=O)c2cc(Br)cnc2O[C@H]1CN(C)C(=O)c1ccccc1	PLC-gamma1 inh 11 (no result: VIM-2 inhibitor, IMP-1 inhibitor, PvdQ inh)
Cc1ccnc2nc(C(=O)OCC(=O)Nc3ccc4c(c3)OC(F)(F)O4)nn12	IMP-1 inhibitor 4.7
Cc1ccc2ncccc2c1	none (no result: VIM-2 inhibitor, IMP-1 inhibitor)
Cc1nc(C)c(-c2csc(Nc3ccc(N)cc3)n2)s1	none
COc1cc(/C=C2/SC(=S)N(Cc3ccccc3)C2=O)ccc1O	IMP-1 inhibitor 4.7
Cc1ccc(S(=O)(=O)N(CC(=O)N/N=C\c2cccs2)c2cccc3cccnc23)cc1	none
Cc1cccc2cc(CN(CC3CCCO3)C(=O)NC3CCCCC3)c(=O)[nH]c12 (centres undefined)	PLC-gamma1 inh 9.7
Cc1cc(Nc2ccc(C)c(C)c2)c2ccccc2n1	VIM-2 inhibitor 8.6
OCCN(CCO)c1ncnc2c1sc1nc(N3CCOCC3)c3c(c12)CCCC3	VIM-2 inhibitor 9.0
CCOc1ccc(CCNC(=O)C2CCCN(S(=O)(=O)N3CCCCC3)C2)cc1OCC (centres undefined)	none (no result: VIM-2 inhibitor, IMP-1 inhibitor, PvdQ inh)
COc1cccc(-c2cc(C(F)(F)F)nc(-n3cncn3)n2)c1	VIM-2 inhibitor 8.7
COC(=O)[C@]12C[C@H](CC(=O)N3CCCCC3)C(=O)N(CCc3ccc(OC)c(OC)c3)C1=C[C@H](COCc1ccccc1)O[C@@H]2C	none (no result: VIM-2 inhibitor, IMP-1 inhibitor, PvdQ inh)
Cc1coc2c(C)c3oc(=O)c(CCC(=O)NCCCN4CCOCC4)c(C)c3cc12	VIM-2 inhibitor 11
COc1ccc(Nc2cc(C)nc3c(C)cccc23)cc1OC	VIM-2 inhibitor 10
COc1ccc(/C=C2\CC3(OC(=O)c4ccccc4)CCCN2C3)cc1 (centres undefined)	none (no result: VIM-2 inhibitor, IMP-1 inhibitor, PvdQ inh)
O=C(NNC(=O)C12CC3CC(CC(C3)C1)C2)c1ccccn1	none
Nc1nc(SCC(=O)N2N=C(c3ccc(Cl)cc3)CC2c2ccco2)n[nH]1 (centres undefined)	VIM-2 inhibitor 11
O=C1c2ccccc2C(=O)N1CSc1nnc2c3ccccc3n(CCc3ccccc3)c2n1	none (no result: PLCb3 inh, PLC-gamma1 inh)
O=c1nc2ccc(Cl)cn2c2ccc(S(=O)(=O)N3CCOCC3)cc12	VIM-2 inhibitor 11
COc1ccc(Cn2c(=N)c(C(=O)NCC3CCCO3)cc3c(=O)n4ccccc4nc32)cc1 (centres undefined)	VIM-2 inhibitor 9.2
CCn1c(COc2ccccc2)nnc1SCc1ccc(C#N)cc1	PLC-gamma1 inh 9.6
COc1ccc(CN(C)C(=O)c2cc(S(=O)(=O)Nc3ccccc3F)ccc2C)c(OC)c1	IMP-1 inhibitor 4.8
O=C(CSC1CS(=O)(=O)c2cc([N+](=O)[O-])ccc21)NNC(=O)c1ccc(Cl)cc1 (centres undefined)	none
NC(=O)CC1Nc2cccc3cccc(c23)NC1=O (centres undefined)	VIM-2 inhibitor 8.1, IMP-1 inhibitor 9.1
O=C(O)C1CSC2c3ccccc3C(=O)N12 (centres undefined)	IMP-1 inhibitor 11
CCC1=NN2C(=N)/C(=C\c3ccc(OCCOc4ccc(NC(C)=O)cc4)c(OC)c3)C(=O)N=C2S1	VIM-2 inhibitor 10
Cc1ccc2c(c1)c1ncnc(N3CCOCC3)c1n2C	VIM-2 inhibitor 7.7
CCCCN(CC)CCCNC(=O)c1cc2c(=O)[nH]c3ccccc3c2s1	VIM-2 inhibitor 11
COc1cccc(/C=N/N(C)C2=NS(=O)(=O)c3ccccc32)c1O	VIM-2 inhibitor 9.5
COc1ccc2c(c1)c1nnc(SCC(=O)NC3CC3)nc1n2C	none
CC(CC(=O)Nc1ccc(F)cc1)S(=O)(=O)c1ccc2c(c1)NC(=O)CO2 (centres undefined)	none
CN(C)C(CNC(=O)CCCN1C(=O)c2cccc3cccc(c23)C1=O)c1ccccc1 (centres undefined)	VIM-2 inhibitor 9.2
CS(=O)(=O)/C(C#N)=C/c1cccn1S(=O)(=O)c1ccccc1	none
CS(=O)(=O)N1CCC(C(=O)c2cccc(Cl)c2)CC1	none
O=C(/C=C/c1ccc(-c2ccccc2)cc1)NC1=NCCS1	none (no result: VIM-2 inhibitor, IMP-1 inhibitor, PvdQ inh)
CC12CCC(=O)N1C(C(=O)Nc1nc3c(F)cc(F)cc3s1)CS2 (centres undefined)	IMP-1 inhibitor 11
Cc1cccnc1NC(=O)c1cccc(S(=O)(=O)N2CCCC2)c1	none (no result: VIM-2 inhibitor, IMP-1 inhibitor)
CCOc1ccc(/C(O)=C2/C(=O)C(=O)N(c3nc(C)c(C)s3)C2c2ccco2)cc1 (centres undefined)	IMP-1 inhibitor 5.5
